Results published in PubChem BioAssay.
Activity calls are given as the source filed them.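 The calls were made as follows, unless noted: active = viability loss from added drug above about 55%, and viability with drug at most 40%, in both replicates (limit read from the data, passing the limit was not always enough); inconclusive = both conditions met in only one replicate; inactive = neither replicate meets both conditions.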

Columns and labels:
[1] = reducers of endogenous Her2 protein level, primary screen, SKBR3 breast tumor cells, AlphaScreen, ATP viability (AID 461;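 active = Her2 level under about 52% in both replicate screens, with viability over 70% of control, limit read from the data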;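 as to Her2 level: lower value means less Her2 protein in the cells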;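 as to viability: percent of carrier control wells set as 100% viability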); conditions: 18-24 h, measured here: SKBR3 viability, ATP luminescence, at 10 µM
[2] = biological target: Receptor tyrosine-protein kinase erbB-2 (Homo sapiens) (UniProt P04626); experiment: as above; conditions: 18-24 h, at 10 µM, stronger effect = lower value
[3] = SK-BR-3 cell growth inhibitors, pilot screen, 24 h, human (AID 572;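 active = viability at or below 10% of carrier control in both of two separate runs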;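 also: compound exposure lasted between 18 and 24 h rather than exactly 24 h; 100% = carrier-treated control wells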); conditions: SK-BR-3 viability, CellTiter-Glo luminescence, at 10 µM, stronger effect = lower value
[4] = HUVEC growth inhibition – cell-based, human, primary screen (AID 575;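 active = viability at or below 30% in both replicate assays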;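 also: 100% = median of untreated cell wells with 0.1% DMSO on each plate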); conditions: HUVEC proliferation, CellTiter-Glo luminescence, 72 h; at 10 µM; stronger effect = lower value
How it was run: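 Material: primary human umbilical vein endothelial cells / Schedule: 72 h exposure, 37 °C, 5% CO2, 30 min RT equilibration / Signal: ATP-based CellTiter-Glo luminescent read / Read-out basis: percent of median DMSO-control luminescence / Control set: 32 DMSO-only cell-control wells (high), 32 MePR drug-control wells (low) per plate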

[5] = growth inhibitors of H69AR lung tumor, primary screen, human, duplicate replicates (AID 580;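 active = viability at or under a set limit in both replicates, limit being median viability minus 3 SD, cut at about 48% in these data, passing the limit was not always enough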;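 also: 100% = mean luminescence of untreated wells and 0% = no signal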); conditions: H69AR lung tumor cells viability, ATP luminescence, 72 h; at 10 µM; stronger effect = lower value
[6] = reversal of MRP1-mediated doxorubicin resistance, pilot screen, H69AR cells, doxorubicin co-treatment (AID 601); conditions: CellTiter-Glo, 72 h, at 10 µM; for differential viability (reversal): stronger effect = higher value
[7] = 384-well plate pilot, post-Golgi transport modulator project, inhibition of yeast transport mutant growth (AID 636; in the data active = inhibition above about 31%); conditions: absorbance 615 nm, about 18 h, stronger effect = higher value
[8] = growth suppression of yeast trafficking mutant, preliminary HTS, modulators of trafficking downstream of Golgi apparatus project, 1536-format plate, OD 615 nm (AID 637; in the data active = inhibition above about 30%); conditions: yeast transport mutant growth, absorbance 615 nm, 18 h; stronger effect = higher value
[9] = H69AR cells + 2 uM doxorubicin, measured here: viability with 2 uM doxorubicin, stronger effect = lower value
[10] = H69AR cells, compound alone cytotoxicity

Receptor tyrosine-protein kinase erbB-2 (Homo sapiens), sequence (P04626 whole entry, looked up): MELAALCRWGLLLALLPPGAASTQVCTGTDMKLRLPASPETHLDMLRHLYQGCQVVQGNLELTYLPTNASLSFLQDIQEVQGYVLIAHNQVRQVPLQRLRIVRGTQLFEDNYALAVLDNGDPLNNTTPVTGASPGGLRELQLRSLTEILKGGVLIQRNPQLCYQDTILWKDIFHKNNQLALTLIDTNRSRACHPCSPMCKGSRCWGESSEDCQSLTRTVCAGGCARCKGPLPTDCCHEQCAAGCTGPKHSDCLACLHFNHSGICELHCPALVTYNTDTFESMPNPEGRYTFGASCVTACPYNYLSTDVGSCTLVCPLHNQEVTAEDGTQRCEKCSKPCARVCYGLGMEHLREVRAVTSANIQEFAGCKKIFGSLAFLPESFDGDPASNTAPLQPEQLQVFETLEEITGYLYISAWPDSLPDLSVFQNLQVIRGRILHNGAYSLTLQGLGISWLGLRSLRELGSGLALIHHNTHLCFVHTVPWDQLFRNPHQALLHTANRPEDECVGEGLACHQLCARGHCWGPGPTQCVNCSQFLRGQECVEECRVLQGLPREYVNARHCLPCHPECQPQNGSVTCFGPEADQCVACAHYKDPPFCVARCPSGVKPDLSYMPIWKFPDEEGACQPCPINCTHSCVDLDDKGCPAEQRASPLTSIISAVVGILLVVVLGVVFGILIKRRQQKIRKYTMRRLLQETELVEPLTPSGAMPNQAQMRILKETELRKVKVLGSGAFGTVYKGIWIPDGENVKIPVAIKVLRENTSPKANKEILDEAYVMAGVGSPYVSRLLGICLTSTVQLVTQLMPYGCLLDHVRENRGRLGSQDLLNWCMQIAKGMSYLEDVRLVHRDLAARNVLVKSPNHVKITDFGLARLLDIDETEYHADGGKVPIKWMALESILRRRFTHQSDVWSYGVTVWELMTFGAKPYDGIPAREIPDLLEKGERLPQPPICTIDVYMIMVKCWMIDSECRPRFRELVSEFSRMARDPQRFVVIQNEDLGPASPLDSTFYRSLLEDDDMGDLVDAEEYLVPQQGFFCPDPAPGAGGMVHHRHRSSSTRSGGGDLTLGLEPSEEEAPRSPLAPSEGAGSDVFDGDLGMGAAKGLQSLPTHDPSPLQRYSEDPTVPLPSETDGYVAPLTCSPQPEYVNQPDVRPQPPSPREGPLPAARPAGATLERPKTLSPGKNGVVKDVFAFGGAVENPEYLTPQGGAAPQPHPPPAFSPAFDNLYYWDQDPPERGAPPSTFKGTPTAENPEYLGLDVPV

Row | SMILES | viability [1] [%] | Her2 level [2] | viability [3] | viability [4] | viability [5] | differential viability (reversal) ([6]; H69AR cells + 2 uM doxorubicin) | viability [6, 9] [%] | viability [6, 10] [%] | inhibition [7] | inhibition [8]
1 | O=C1CCCC2=C1C1(CCCC1)N=C(Nc1nc3ccccc3s1)N2 | 99.5 | 80% (inactive) | 99.5% (inactive) | 62.8% (inactive) | 79.5% (inactive) | 11.3% (inactive) | 68.2 | 79.5 | -4.21% (inactive) | -2.33% (inactive)
2 | CCOC(=O)c1cccc(NC(=O)CSc2nnc(C3CCCCC3)n2C)c1 | 91 | 89% (inactive) | 91% (inactive) | 92.3% (inactive) | 91.3% (inactive) | 6.58% (inactive) | 84.7 | 91.3 | -6.22% (inactive) | -0.95% (inactive)
3 | C=CCSC1=C(C#N)C(c2ccccc2Cl)CC(=O)N1 (stereo not given) | 72 | 85.5% (inactive) | 72% (inactive) | 103% (inactive) | 96.5% (inactive) | 1.45% (inactive) | 95.1 | 96.5 | 0.27% (inactive) | -2.26% (inactive)
4 | CCc1cc2c(CN3CCN(CCO)CC3)cc(=O)oc2cc1O | 106 | 97% (inactive) | 106% (inactive) | 90.4% (inactive) | 92.6% (inactive) | 0.895% (inactive) | 91.7 | 92.6 | -2.53% (inactive) | 1.61% (inactive)
5 | COc1ccc2c(c1OC)C(=O)OC2Nn1cncn1 (stereo not given) | 95.5 | 96.5% (inactive) | 95.5% (inactive) | 109% (inactive) | 103% (inactive) | 3.5% (inactive) | 99.3 | 103 | -4.08% (inactive) | 0.33% (inactive)
6 | CCOc1cc(C(=O)N(C)c2ccccc2)cc(OCC)c1OCC | 108 | 131% (inactive) | 108% (inactive) | 96.4% (inactive) | 89.2% (inactive) | -1.49% (inactive) | 90.7 | 89.2 | -5.64% (inactive) | -11.3% (inactive)
7 | COc1ccc2c(c1)CCc1c(C(=O)N3CCCc4ccccc43)noc1-2 | 98 | 87% (inactive) | 98% (inactive) | 80.8% (inactive) | 81.1% (inactive) | 3% (inactive) | 78.1 | 81.1 | -6.05% (inactive) | -8.91% (inactive)
